Activity calls are given as the source filed them. The rule behind the calls is not given here.
Tests used:
Vaccinia virus [1] = test: Inhibition of Vaccinia virus DNA synthesis in by rapid plate assay; type: functional, organism-based; settings: Orthopoxvirus vaccinia
Vaccinia virus [2] = test: Antiviral activity against Vaccinia virus WR in BSC1 cells assessed as reduction in plaque formation after 20 hrs; type: functional, organism-based; settings: Orthopoxvirus vaccinia, BSC-1, 20 h
[3] = Cytotoxicity against african green monkey BSC1 cells after 20 hrs WST-1 based assay; type: cell-based, BSC-1; settings: chlorocebus aethiops, read-out: TC50
In short: (§1)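 Uninfected BS-C-1 cells in phenol red-free medium, seeded 5000 (20 h), 1000 (3-day) or 200 (5-day) cells/well, exposed next day to compound in two-fold serial dilutions (top 200 µM; 1% DMSO final) at 37°C. WST-1 added 30 min, A450 read. Triplicates; percent cytotoxicity vs DMSO fitted four-parameter sigmoidal for TC50.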

Vaccinia virus [4] = test: Antiviral activity against Vaccinia virus WR in BSC1 cells assessed as retention of antiviral potency by measuring exogenous double stranded DNA trapping; type: functional, organism-based; settings: Orthopoxvirus vaccinia, BSC-1
Vaccinia virus [5] = test: Antiviral activity against Vaccinia virus WR in BSC1 cells assessed as protection from virus-induced lysis of cell monolayer after 20 hrs; type: functional, organism-based; settings: Orthopoxvirus vaccinia, BSC-1, 20 h
Vaccinia virus [6] = test: Antiviral activity against Vaccinia virus WR in BSC1 cells assessed as reduction in plaque formation up to 200 uM after 20 hrs; type: functional, organism-based; settings: Orthopoxvirus vaccinia, BSC-1
Vaccinia virus [7] = test: Antiviral activity against Vaccinia virus WR in BSC1 cells assessed as protection from virus-induced lysis of cell monolayer up to 200 uM after 20 hrs; type: functional, organism-based; settings: Orthopoxvirus vaccinia, BSC-1
[8] = Cytotoxicity against african green monkey BSC1 cells up to 200 uM after 20 to 120 hrs WST-1 based assay; type: cell-based; settings: chlorocebus aethiops, bsc-1; in short: as §1

With c1ccc2nc3c(nc2c1)c1ccccc1n3CCN1CCOCC1 the IC50 (Vaccinia virus [1]) was 28 µM, the EC50 (Vaccinia virus [2]) was 30 µM and the CC50 at 20 h [3] was 72 µM.

With CN(c1ccccc1C(=O)O)S(=O)(=O)c1ccc2c3c(cccc13)C(=O)N2 the IC50 (Vaccinia virus [1]) was 75 µM and the CC50 at 20 h [3] was over 200 µM.

In the case of Cc1c(C)n(CCN(C)C)c2ccc(C(=O)OCCN(C)C)cc12 [AMINDOCATE], the IC50 (Vaccinia virus [1]) is reported as 26 µM, the EC50 (Vaccinia virus [2]) is reported as 75 µM and the CC50 at 20 h [3] is reported as over 200 µM.

In the case of CN(C)CC(O)Cn1c2ccc(Cl)cc2c2cc(Cl)ccc21 (configuration not stated), the IC50 (Vaccinia virus [1]) is reported as 12 µM, the EC50 (Vaccinia virus [2]) is reported as 10 µM and the CC50 at 20 h [3] is reported as 17 µM.

For COc1ccc(Nc2nc(N3CCN(C)CC3)nc3ccccc23)c(OC)c1, the Activity (Vaccinia virus [4]) was “inactive”, the EC50 (Vaccinia virus [5]) was 18 µM and the EC50 (Vaccinia virus [2]) was 40 µM. The CC50 at 20 h [3] was 192 µM.

For Cc1ccc2nc(Cl)c3cc(C(=O)N(CCN(C)C)Cc4ccco4)sc3c2c1, the Activity (Vaccinia virus [6]) was “inactive”, the Activity (Vaccinia virus [7]) was “inactive” and the Activity [8] was “Toxic”. It also gave an IC50 (Vaccinia virus [1]) of 10 µM.

Work on CC(C)c1ccc(C2Nc3ccc(C(=O)O)cc3C3C=CCC32)cc1 (configuration not stated) yielded an IC50 (Vaccinia virus [1]) of 100 µM, an EC50 (Vaccinia virus [2]) of 100 µM and a CC50 at 20 h [3] of over 200 µM.

In the case of O=C(O)c1cc(-c2cccs2)nc2ccc(Br)cc12, the IC50 (Vaccinia virus [1]) is reported as 63 µM, the EC50 (Vaccinia virus [2]) is reported as 100 µM and the CC50 at 20 h [3] is reported as over 200 µM.

For COc1ccc2c(c1)C=C/C(=C\c1sc3ccccc3[n+]1C)N2C.[Cl-], the Activity (Vaccinia virus [6]) was “inactive”, the Activity (Vaccinia virus [7]) was “inactive” and the Activity [8] was “Toxic”. It also gave an IC50 (Vaccinia virus [1]) of 4 µM.

Cc1ccc2oc(=O)c3cc(C(=O)NCCN4CCCCC4C)sc3c2c1 (configuration not stated) showed an IC50 (Vaccinia virus [1]) of 25 µM, an EC50 (Vaccinia virus [2]) of 50 µM and a CC50 at 20 h [3] of 147 µM.

For CC(C)Nc1ccc(Nc2ccnc3cc4ccccc4cc23)cc1, the Activity (Vaccinia virus [6]) was “inactive”, the Activity (Vaccinia virus [7]) was “inactive” and the Activity [8] was “Toxic”. It also gave an IC50 (Vaccinia virus [1]) of 4.1 µM.

With CC1=NN(c2ccccc2)C(=O)/C1=C\c1cn(CC(O)CN2CCCCC2)c2ccccc12 (configuration not stated) the IC50 (Vaccinia virus [1]) was 24 µM, the EC50 (Vaccinia virus [2]) was 25 µM and the CC50 at 20 h [3] was 79 µM.

For BrCc1ccc(-c2noc(-c3ccncc3)n2)cc1, the Activity (Vaccinia virus [6]) was “inactive”, the Activity (Vaccinia virus [7]) was “inactive” and the Activity [8] was “Toxic”. It also gave an IC50 (Vaccinia virus [1]) of 1.3 µM.

Work on Oc1ccc(C2(c3ccc(O)cc3)CCCC2)cc1 yielded an IC50 (Vaccinia virus [1]) of 71 µM, an EC50 (Vaccinia virus [2]) of 75 µM and a CC50 at 20 h [3] of 35 µM.

S=c1nc(-c2ccco2)c2c(=S)[nH]c(=S)[nH]c2[nH]1 showed an IC50 (Vaccinia virus [1]) of 142 µM and a CC50 at 20 h [3] of over 200 µM.

O=C(O)c1cc(Cc2ccc(O)c(C(=O)O)c2)ccc1O gave an IC50 (Vaccinia virus [1]) of 51 µM and a CC50 at 20 h [3] of over 200 µM.

In the case of CCOC(=O)c1c(NC(=O)/C=C/C(=O)O)sc(C)c1-c1ccccc1, the Activity (Vaccinia virus [4]) is reported as “Active”, the EC50 (Vaccinia virus [5]) is reported as 30 µM and the IC50 (Vaccinia virus [1]) is reported as 374 µM. For the same compound, the EC50 (Vaccinia virus [2]) was 25 µM and the CC50 at 20 h [3] was 159 µM.

Compound O=C(/C=C/c1ccco1)/C=C/c1ccco1 has an IC50 (Vaccinia virus [1]) of 25 µM, an EC50 (Vaccinia virus [2]) of 75 µM and a CC50 at 20 h [3] of over 200 µM.

With CCOC(=O)c1cc(-c2ccccc2)n(-c2ccc(C(=O)O)cc2)c1C the IC50 (Vaccinia virus [1]) was 120 µM, the EC50 (Vaccinia virus [2]) was 100 µM and the CC50 at 20 h [3] was over 200 µM.

Work on COc1ccc2c(C)nc(NC(=N)/N=C(\C)c3ccccc3C(=O)O)nc2c1 yielded an IC50 (Vaccinia virus [1]) of 13 µM, an EC50 (Vaccinia virus [2]) of 50 µM and a CC50 at 20 h [3] of 164 µM.

COC(=O)C(C(=O)OC)C(Nc1ccccc1)c1ccccc1 (configuration not stated) gave an IC50 (Vaccinia virus [1]) of 638 µM and a CC50 at 20 h [3] of over 200 µM.

CCN1/C(=C/c2ccc3ccccc3[n+]2CC)Sc2cc(NC(C)=O)ccc21 gave an IC50 (Vaccinia virus [1]) of 15 µM, an EC50 (Vaccinia virus [2]) of 200 µM and a CC50 at 20 h [3] of over 200 µM.

In the case of OC(CN1CCNCC1)Cn1c2ccc(Br)cc2c2cc(Br)ccc21 (configuration not stated), the Activity (Vaccinia virus [6]) is reported as “inactive”, the Activity (Vaccinia virus [7]) is reported as “inactive” and the Activity [8] is reported as “Toxic”. It also gave an IC50 (Vaccinia virus [1]) of 6.3 µM.

With O=C1/C(=C/c2ccc(Br)o2)CC/C1=C\c1ccc(Br)o1 the IC50 (Vaccinia virus [1]) was 95 µM and the CC50 at 20 h [3] was over 200 µM.

For CN(C)CC/N=c1\cc(-c2ccccc2)oc2ccc(Cl)cc12, the Activity (Vaccinia virus [6]) was “inactive”, the Activity (Vaccinia virus [7]) was “inactive” and the Activity [8] was “Toxic”. The IC50 (Vaccinia virus [1]) was 6.7 µM.

In the case of O=C1NC(=S)N(c2ccccc2)C(=O)/C1=C\C=C\c1ccco1, the IC50 (Vaccinia virus [1]) is reported as 143 µM, the EC50 (Vaccinia virus [2]) is reported as 50 µM and the CC50 at 20 h [3] is reported as over 200 µM.

In the case of C[n+]1ccc(/C=C/c2ccc3c(c2)OCO3)c2ccccc21, the IC50 (Vaccinia virus [1]) is reported as 24 µM, the EC50 (Vaccinia virus [2]) is reported as 75 µM and the CC50 at 20 h [3] is reported as over 200 µM.

CCN1CCCC1CNC(=O)c1ccc2c(c1)sc1nc(-c3cccc(OC)c3)cn12 (configuration not stated) showed an IC50 (Vaccinia virus [1]) of 47 µM, an EC50 (Vaccinia virus [2]) of 50 µM and a CC50 at 20 h [3] of 75 µM.

In the case of CCN1CCN(c2ccc(Nc3ccnc4cc5ccccc5cc34)cc2)CC1, the Activity (Vaccinia virus [6]) is reported as “inactive”, the Activity (Vaccinia virus [7]) is reported as “inactive” and the Activity [8] is reported as “Toxic”. For the same compound, the IC50 (Vaccinia virus [1]) was 0.5 µM.

Work on N=C(N)Nc1nc(-c2ccccc2)c2ccccc2n1 yielded an IC50 (Vaccinia virus [1]) of 21 µM, an EC50 (Vaccinia virus [2]) of 50 µM and a CC50 at 20 h [3] of 49 µM.

In the case of CCOC(=O)c1cnc2c(C)c(C)ccc2c1NCCCN(C)C, the Activity (Vaccinia virus [6]) is reported as “inactive”, the Activity (Vaccinia virus [7]) is reported as “inactive” and the Activity [8] is reported as “Toxic”. It also gave an IC50 (Vaccinia virus [1]) of 5 µM.

Work on CN(C)CCOC(=O)c1ccc2[nH]c3c(c2c1)CSCC3 [TIPINDOLE] yielded an IC50 (Vaccinia virus [1]) of 115 µM, an EC50 (Vaccinia virus [2]) of 100 µM and a CC50 at 20 h [3] of over 200 µM.
